Screening data as filed in PubChem BioAssay.
LMPTP block – LMPTP phosphatase inhibitors, primary screen, biochemical, fluorescence intensity, uHTS. AID 651560, 2012. inhibition, % at 20 µM. recombinant LMPTP-A, OMFP fluorogenic substrate. actives 0.22% (n = 360,000). Low molecular weight phosphotyrosine protein phosphatase (Homo sapiens), P24666;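 active = compounds that cut the enzyme signal by at least half of the control window in the single-dose screen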;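 note: plate controls were DMSO wells with enzyme plus substrate for no effect and substrate without enzyme for full effect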
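Test system: LMPTP-A, protein tyrosine phosphatase of low molecular weight; Input: 0.625 nM enzyme; Incubation: 50 min dark incubation at room temperature; Signal: endpoint fluorescence intensity from OMFP dephosphorylation; Read-out basis: % inhibition versus control wells.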
SUMO1-SIM PPI – modulators of SUMO1 protein-protein interactions, primary screen, biochemical, uHTS | SUMO1 binding to a labelled peptide, TR-FRET, 1 h | inhibition, % at 20 µM | actives 0.33% (n = 360,000) | AID 602429, 2012; in the data active = inhibition above about 37%
Target sequence (P63165 whole entry, looked up): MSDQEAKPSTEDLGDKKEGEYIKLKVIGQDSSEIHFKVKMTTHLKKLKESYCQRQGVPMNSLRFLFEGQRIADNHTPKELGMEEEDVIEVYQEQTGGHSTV
Scp-1 inhibitor – Scp-1 phosphatase inhibitors, primary screen, biochemical, colorimetric, uHTS | Carboxy-terminal domain RNA polymerase II polypeptide A small phosphatase 1 (Homo … | Recombinant Scp1, phosphopeptide, malachite green phosphate absorbance | inhibition, % at 20 µM | actives 0.88% (n = 340,000);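 active = inhibition above about 50% at 20 µM, limit read from the data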;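 note: plate controls were DMSO wells with enzyme for no effect and wells lacking enzyme for full effect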
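assay system = SCP-1 phosphatase catalytic domain, residues 76-261 | buffer or medium = 50 mM Tris acetate pH 5.5, 0.005% Tween-20, 10 mM MgCl2 | incubation = enzyme reaction 45 min at room temperature, colour 5 min, stabilisation 30 min | signal = Phosphate-binding colour reagent, absorbance read at 630 nm | measure = % inhibition at 20 µM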
DNMT1 inh – human DNMT1 methyltransferase inhibitors, primary screen, biochemical, molecular beacon, fluorescence, HinP1I cleavage, uHTS | DNA (cytosine-5)-methyltransferase 1 (Homo sapiens), P26358 | inhibition (reported as % activation of signal), % at 10 µM | actives 0.83% (n = 360,000); in the data active = inhibition above about 50%
STEP inh – STEP phosphatase inhibitors, primary screen, biochemical, fluorescence intensity, uHTS. Tyrosine-protein phosphatase non-receptor type 5 (Homo sapiens), P54829. recombinant STEP, OMFP fluorogenic substrate. inhibition, % at 20 µM. actives 0.25% (n = 360,000);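 active = inhibition at 20 µM, scaled per plate between control wells, above about 37%, limit read from the data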;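 note: 0% = DMSO with enzyme and substrate and 100% = substrate only without enzyme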
Target sequence (P54829 whole entry, looked up): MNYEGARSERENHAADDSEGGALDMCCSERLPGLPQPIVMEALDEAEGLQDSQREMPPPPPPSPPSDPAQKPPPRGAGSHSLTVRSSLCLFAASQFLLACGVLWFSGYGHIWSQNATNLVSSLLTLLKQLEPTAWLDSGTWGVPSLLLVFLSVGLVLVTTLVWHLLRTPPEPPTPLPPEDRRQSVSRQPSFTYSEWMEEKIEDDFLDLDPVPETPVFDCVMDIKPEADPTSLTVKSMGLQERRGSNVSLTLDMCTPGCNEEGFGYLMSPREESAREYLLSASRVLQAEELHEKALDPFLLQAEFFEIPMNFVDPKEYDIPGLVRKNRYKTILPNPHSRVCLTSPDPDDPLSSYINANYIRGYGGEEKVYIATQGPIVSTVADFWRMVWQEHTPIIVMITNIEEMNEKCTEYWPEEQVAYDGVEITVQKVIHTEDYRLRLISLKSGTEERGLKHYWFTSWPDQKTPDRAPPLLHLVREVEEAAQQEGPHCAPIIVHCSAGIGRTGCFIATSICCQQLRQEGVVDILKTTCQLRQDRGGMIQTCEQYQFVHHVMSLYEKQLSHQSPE
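Assay system: isolated STEP enzyme. Buffer or medium: pH 6.0 Bis-Tris with DTT and Tween 20. Also added: fluorogenic phosphatase substrate OMFP at 25 µM final. Dosing: 20 µM, 1% DMSO. Timing: 20 min reaction, room temperature, in the dark. Measured by: fluorescence intensity, excitation 480 nm, emission 540 nm. Evaluation: normalized % inhibition.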
Scp-1 conf – Scp-1 phosphatase inhibitors, retest, confirmation, biochemical, colorimetric, single concentration; recombinant SCP-1 catalytic domain, phosphate release, malachite green absorbance; actives 61% (n = 2,500); AID 540281, 2011; shares compounds with Scp-1 inhibitor; inhibition, % at 20 µM;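 note: plate controls were DMSO with enzyme for no effect and buffer wells lacking enzyme for full effect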
MG interference – colorimetric readout interference by compounds, confirmation, artefact control for Scp-1 inhibitor project, biochemical, single concentration; 2,500 tested, under 10 active; AID 540313, 2011; Colorimetric interference counterscreen, malachite green absorbance 630 nm; apparent inhibition (interference), % at 20 µM; shares compounds with Scp-1 inhibitor;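 note: compounds added after enzyme reaction finished so only phosphate colour detection is probed; plate controls were DMSO wells with completed Scp-1 reaction for no effect and substrate wells lacking enzyme for full effect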
Scp1 DSF – Scp-1 binding by thermal shift, confirmation, orthogonal assay for Scp-1 inhibitor project, biophysical, differential scanning fluorimetry. shares compounds with Scp-1 inhibitor. Recombinant SCP1, Sypro Orange thermal shift Tm. thermal shift relative to vanadate control, % at 40 µM. actives 25% (n = 1,500). AID 540329, 2011;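 active = substances whose mean melting-temperature shift, as a percentage of the reference inhibitor's shift, reaches about 5.3%, limit read from the data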;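 note: 0% = Tm of DMSO wells and 100% = Tm with sodium orthovanadate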
* marks the source's active call; other numbers are inactive results; nt = not tested or not shown. Compounds with a hit are over-represented: about 1.7% of the library has one in this group of screens.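 Rule for the calls, unless noted: active = inhibition of at least 30% at 20 µM; inactive = the rest.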

SMILES	LMPTP block	SUMO1-SIM PPI	Scp-1 inhibitor	DNMT1 inh	STEP inh	Scp-1 conf	MG interference	others
CCOC(=O)c1[nH]c(C)c(C(=O)NCc2ccco2)c1C	0	1	64*	3	5	-8	-16
COc1ccc(NC(=O)N(C)C[C@H]2Oc3ccc(NC(=O)Nc4c(C)noc4C)cc3C(=O)N([C@H](C)CO)C[C@@H]2C)cc1	0	7	62*	4	2	-3	-20
O=C(N/N=C/c1cn(-c2ccccc2)nc1-c1ccc2c(c1)OCCO2)c1ccncc1	31	2	75*	2	9	57*	-14	Scp1 DSF=-15
COc1ccc(CCNC(C(=O)Nc2cc(C)cc(C)c2)c2ccccc2)cc1 (configuration not stated)	4	2	54*	-3	0	-9	-5
COc1ccc(C2=[N+](C)CCn3cccc32)c(OC)c1	0	-1	103*	3	2	96*	-7	Scp1 DSF=0
CC1CCN(C(=O)CCn2c(=O)oc3ccc(Cl)cc32)CC1	2	-4	nt	1	1	nt	nt
Cc1ccc(NC(=O)CCSCCC(=O)Nc2ccc(C)c(C)c2)cc1C	1	-1	-6	-1	2	nt	nt
CC(C)(C)OC(=O)N1CCCC1C(=O)NCCc1ccccc1 (configuration not stated)	-3	-4	97*	2	-2	-4	-5
O=C(Cn1c(=O)oc2cc(S(=O)(=O)N3CCCCCC3)ccc21)NC1CCCCCCC1	2	9	101*	24	2	54*	-9	Scp1 DSF=-13
Cc1ccc2c(c1)CCCN2C(=O)c1cc(C)on1	-2	0	-2	2	1	nt	nt
CC1(C)C[C@H](O)[C@]2(CO)CC[C@]3(C)C(=CCC4[C@@]5(C)CC[C@H](O)C(C)(C)C5CC[C@]43C)[C@@H]2C1 (some centres not stated)	0	1	-1	-20	1	nt	nt
Cc1ccc(C(=O)Nc2c3c(nn2-c2ccccc2)CS(=O)(=O)C3)cc1C	-1	0	-15	2	0	nt	nt
CC(C)(C)C(=O)O/N=C1/C(=O)N(c2ccccc2)c2ccccc21	4	-17	89*	22	13	74*	-15	Scp1 DSF=-16
CC1(C(=O)NS(=O)(=O)c2ccccc2OC(F)(F)F)CCN1C(=O)c1ccccc1 (configuration not stated)	-3	3	nt	4	-2	nt	nt
Cc1cccc(NC(=O)CNC(=O)c2ccc3nc[nH]c3c2)c1C	3	0	68*	11	-1	51*	-3	Scp1 DSF=-1
CCOC(=O)COc1ccccc1/C=N\NC(=O)c1cc2c(ccc3ccccc32)o1	6	-10	84*	-5	4	39*	-3	Scp1 DSF=0
O=C(c1cc(-c2ccccc2)nc2ccccc12)N1CCCC1	0	3	-1	0	0	nt	nt
Cc1cccc(C)c1NC(=O)C1CCCN1S(=O)(=O)c1ccc2c(c1)n(C)c(=O)c(=O)n2C (configuration not stated)	-3	-2	-4	1	1	-14	-18
Cc1cccc(OCC(=O)Nc2ccc(CN3CCOCC3)cc2)c1C	0	1	-7	0	0	nt	nt
NNC(=O)Cn1c(-c2ccccc2)cc(=O)n2ncnc12	-2	2	69*	2	-1	-6	-5
C=CCN=C1N[C@@H](c2ccccc2)C(C(=O)OC)=C(C)N1CCOC	-1	4	19	3	-1	nt	nt
CC(C)C(=O)Nc1ccc(-c2nc3cccnc3o2)cc1	-1	-3	-1	1	0	nt	nt
C[C@H](CCC(=O)O)[C@H]1CC[C@H]2[C@@H]3CC[C@@H]4C[C@H](O)CC[C@]4(C)[C@H]3CC[C@]12C	2	23	58*	3	0	56*	-22	Scp1 DSF=-15
O=C(O)CCCCCCCCCC(=O)c1cccs1	1	1	81*	2	0	-4	-20
COc1ccc(CCCc2nnc(SCC(=O)Nc3ccc(C)c(C)c3)o2)cc1	0	0	90*	-1	-3	-3	-15
SMILES	LMPTP block	SUMO1-SIM PPI	Scp-1 inhibitor	DNMT1 inh	STEP inh	Scp-1 conf	MG interference	others
Cc1ccc(NC(=O)c2cccc(C(=O)Nc3ccc(C)cc3C(=O)O)c2)c(C(=O)O)c1	-2	17	57*	0	6	54*	-11	Scp1 DSF=1
CC(C)(C)OC(=O)N/N=C/c1cc(N=Nc2ccccc2)ccc1O	3	0	-12	1	-2	nt	nt
COc1cc(/C=C2\C(=N)N3N=C(S(C)(=O)=O)SC3=NC2=O)ccc1OS(=O)(=O)c1ccc(C)cc1	1	14	69*	-1	3	75*	-16	Scp1 DSF=12*
COc1ccc(/C=N/NC(=O)CCn2c3ccccc3c3ccccc32)cc1O	3	-6	56*	-6	-3	-19	-14
Cc1ccc(-c2cc(C(=O)N3CCN(c4ccc(F)cc4)CC3)c3ccccc3n2)o1	2	-4	53*	19	2	29	-17
CCn1c(SCC(=O)OC)nc2sc3c(c2c1=O)CC(C)(C)OC3	0	-1	-1	2	0	nt	nt
CS(=O)(=O)C1=NSC2=NC(=O)/C(=C\c3cccn3-c3ccc(Cl)cc3)C(=N)N21	20	4	83*	2	95*	79*	-20	Scp1 DSF=-36
NC(=O)Cn1cnc2c(nnn2-c2cccc(Cl)c2)c1=O	0	19	-3	7	1	nt	nt
CNc1ccccc1C(=O)OCC(=O)N1CCN(c2ccc(OC)cc2)CC1	1	-1	66*	0	3	-1	-7
CCOCCCN1CC(C(=O)NCCc2ccccc2)CC1=O (configuration not stated)	0	0	-3	2	0	-14	-16
CC(C)c1ccc(NC(=O)C2C3C=CC(CC3)C2C(=O)O)cc1 (configuration not stated)	-1	14	0	8	12	nt	nt
CCOc1ccc(Cl)cc1S(=O)(=O)NCc1cccnc1	-1	2	-7	1	3	nt	nt
COc1ccc(CN(C)C(=O)CNC(=O)c2sc3ccccc3c2Cl)c(OC)c1	2	-6	nt	-6	0	nt	nt
O=C(Cn1c2[n+](c3ccc(C(F)(F)F)cc31)CCCCC2)Nc1ccccc1	-2	0	62*	6	-2	-18	-10
O=S(=O)(c1ccccc1)N1CCN(C/C=C/c2ccccc2)CC1	0	-4	-4	-2	0	nt	nt
C[N+](C)(C)c1ccc(/C=N/Nc2nc(Cl)c(C#N)c(Cl)c2Cl)cc1	4	-15	53*	4	3	19	-1
